Diaphorase inh – inhibits diaphorase or chemically oxidizes, flagging diaphorase assay artifacts; diaphorase resazurin-to-resorufin fluorescence, NADH, 16 min; bacterial (C. kluyveri) enzyme, not human; inhibition, % at 20 µM; 0.69% of 190,000 active; AID 1217;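 active = primary screen inhibition at 20 µM above a set limit, cut at about 50% in these data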
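Assay system: diaphorase enzyme from Clostridium kluyveri; Input: enzyme working solution with 0.14 U/mL diaphorase; Timing: 16 min at room temperature; Technique: resorufin fluorescence, excitation 544 nm, emission 590 nm; Benchmarks: positive control minus NADH, DMSO neutral control.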
ROMK mod – human ROMK K+ channel modulation, primary screen; 2% of 130,000 active; P48048; AID 1918; B-score at 10 µM; Tet-inducible ROMK, thallium flux fluorescence; actives lie on both sides;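 active = signal ratio slope over the read window, or its plate-corrected B-score, at least 3 SD from the plate mean, either direction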;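 note: B-score of the F/F0 ratio slope over 7 to 12 s after thallium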
Target sequence (P48048 whole entry, looked up): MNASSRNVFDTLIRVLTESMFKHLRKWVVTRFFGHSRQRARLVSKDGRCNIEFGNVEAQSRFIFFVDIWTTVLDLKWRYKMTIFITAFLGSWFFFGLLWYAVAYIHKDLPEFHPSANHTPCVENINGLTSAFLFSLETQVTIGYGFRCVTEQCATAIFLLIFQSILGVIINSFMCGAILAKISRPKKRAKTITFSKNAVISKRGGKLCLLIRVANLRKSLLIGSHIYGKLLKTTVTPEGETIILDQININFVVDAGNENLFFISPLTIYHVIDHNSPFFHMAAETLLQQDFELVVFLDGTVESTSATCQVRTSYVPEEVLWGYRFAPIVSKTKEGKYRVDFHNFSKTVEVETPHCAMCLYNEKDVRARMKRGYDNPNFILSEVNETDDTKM
Diaph act CS – activates diaphorase or chemically reduces, flagging diaphorase assay artifacts | 0.005% of 190,000 active | activation factor at 20 µM | Diaphorase/resazurin coupled assay, resorufin fluorescence, 16 min; stronger effect = higher value; 1 = vehicle wells, 0 = NADH-free wells;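 active = diaphorase activity raised at least twofold by the compound at 20 µM; inactive = activation factor below 2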
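Material: Clostridium kluyveri diaphorase, purified enzyme; Quantity: enzyme 0.07 U/mL final; Medium: HEPES pH 7.4 buffer with MgCl2 and Tween 20; Dosing: single compound dose of 20 µM, 1% DMSO final; Schedule: 16 min reaction at room temperature; Measured by: red resorufin fluorescence at 544/590 nm excitation/emission.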
WT yeast gro inh – growth inhibition of WT yeast, mitochondrial fusion screen; mitochondrial fusion phenotypic screen, WT strain; 2.1% of 190,000 active; inhibition, % at 10 µM; in the data active = inhibition above about 58%; tested in S. cerevisiae
L major viab – reduces viability of Leishmania major promastigotes; 9% of 200,000 active; AID 1063; inhibition, % at 10 µM; resazurin fluorescence viability; in the data active = inhibition above about 50%;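 note: promastigotes grown with compound for 44 hours at 28 °C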
KCC2 mod – KCC2 (human) Cl- transport modulation. 2.2% of 190,000 active. Q9H2X9. KCC2 cells, thallium flux FluoZin-2 fluorescence. AID 1456. B-score of Tl+ flux slope (higher = more flux/activation; lower = inhibition) at 10 µM;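 active = thallium flux slope and its plate-corrected score both differing from the plate sample mean at a set confidence after two filtering rounds, in either direction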;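 note: slope of fluorescence scaled to starting intensity during 10 to 20 s after thallium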
Hits are given with their value; n = inactive; x = no result shown. Hits are enriched below; roughly 12% of the tested compounds scored in any of these assays.

SMILES | Diaphorase inh | ROMK mod | Diaph act CS | WT yeast gro inh | L major viab | KCC2 mod
CCOC(=O)c1c(C)c(-c2ccccc2)n(CC(=O)N2CCCC2)c1C | n | x | n | n | n | x
CCN(CC)CCC(c1ccc(N(C)C)cc1)c1c(O)cc(OC)cc1OC (stereo not given) | x | x | x | x | x | n
COc1cc(C(=O)Oc2cccc(C)c2)cc(OC)c1OC | n | x | n | n | n | n
O=C(c1cnccn1)N1CCc2c([nH]c3ccccc23)C1c1cccc(Cl)c1 (stereo not given) | n | n | n | 61 | n | n
CCOC(=O)N1CCN(C(=S)NCCOC)CC1 | n | x | n | n | n | x
CC1(C)CC(=O)C(CCC(=O)c2ccccc2)C(C)(C)N1 (stereo not given) | n | x | n | n | 90 | n
O=c1c2c(n3cnnc3n1-c1ccccc1)-c1ccccc1CC21CCCCC1 | n | x | n | n | n | n
C=CCN1C2CCCC1CC(NC(=S)Nc1ccc(Cl)cc1)C2 (stereo not given) | n | n | n | n | 96 | x
CCOc1ccc(NCc2nc3ccccc3n2CCOc2ccccc2)cc1 | n | n | n | n | 72.3 | n
COc1cc(/C=C2\CC/C(=C\c3cc(OC)c(OC)c(OC)c3)C2=O)cc(OC)c1OC | n | n | n | n | 96 | n
CC(C)CCN1CCN(Cc2nc(-c3ccccc3)cs2)CC1CCO (stereo not given) | n | n | n | n | 84.9 | n
Cc1ccc(C)c2c1sc(=NC(=O)CN1C(=O)CCC1=O)n2C | n | x | n | n | 91 | x
Cc1c(NC(=O)CN2c3ccccc3CC2C)c(=O)n(-c2ccccc2)n1C (stereo not given) | n | n | n | n | n | n
Cc1c(CCC(C)C)c(=O)n2c([nH]c3ccccc32)c1C#N | n | n | n | n | 99 | n
CC(/C=C/c1cccc([N+](=O)[O-])c1)=N/NC(=O)c1cccnc1 | n | n | n | n | 96 | n
COc1ccc(/C(N)=N/O)c(OC)c1 | n | n | n | n | n | n
NCCc1ccc(O)c(O)c1 | 54 | n | n | n | n | n
CS(=O)(=O)c1ccc2nc(NC(=O)c3ccc(NS(=O)(=O)c4cccc([N+](=O)[O-])c4)cc3)sc2c1 | x | x | x | x | x | n
O=C(NC(Cc1c[nH]c2ccccc12)C(=O)N/N=C/c1ccc(Cl)cc1)c1cccs1 (stereo not given) | n | n | n | n | n | n
O=C(Nc1ccccc1)N1CCNCC1 | x | x | x | x | x | n
O=C(NNC(=S)Nc1cccc(C(F)(F)F)c1)c1cccc(Cl)c1 | n | x | n | n | n | 5.76
CCOc1cc(Cl)c(NC(C)=O)cc1OCC | n | n | n | n | n | n
CC12CNCC(C)(CN(C(c3ccccc3)c3ccccc3)C1)C2 | n | n | n | n | 100.3 | n
CCNc1nc(NC(C)C)nc(N(n2cnnc2)S(=O)(=O)c2ccc(C)cc2)n1 | n | n | n | n | 58 | n
Cc1cc(C)n2nc(C(F)(F)F)c(-c3ccccc3)c2n1 | n | n | n | n | n | n
SMILES | Diaphorase inh | ROMK mod | Diaph act CS | WT yeast gro inh | L major viab | KCC2 mod
C=CCOC(=O)C1=C(C)NC(=S)NC1/C=C/c1ccccc1 (stereo not given) | n | x | n | x | 89.2 | n
Cc1cccc(-n2nnc3c(=O)n(CC(=O)Nc4cc(C)on4)cnc32)c1 | n | n | n | n | n | n
COc1ccc(OC)c(C2=NOC(C(=O)Nc3cc(C)on3)C2)c1 (stereo not given) | x | x | x | x | x | n
Cc1cccc(-c2nc(CS(=O)CC(=O)N3CCCCC3)c(C)o2)c1 (stereo not given) | n | x | n | n | n | x
CCN(CC)CCCNC(=O)c1cc2nc3c(c(C(F)(F)F)n2n1)CCc1ccccc1-3 | n | n | n | n | 96 | n
COc1ccc(-c2cc3nc(-c4ccccc4)cc(N4CCC(O)CC4)n3n2)cc1 | 50 | n | n | 62 | n | n
CCCOC(=O)CCCCCCCCC(O)CN1CCCCC1 (stereo not given) | n | n | n | n | n | n
